Measurements: PMC2846993 (Biochimica et biophysica acta, 2010)
Where “and” joins values, the source holds several entries; their conditions need not be identical. Identical values can stand only once.

Tests used:
[1] = system: Glu^1-Pg; details: saturating amounts of 6-AHA, Cl^−-containing buffer; ref [14],[19],[20]; cited from earlier work
[2] = target: T1, Glu^1-Pg activation by uPA (Homo sapiens, UniProt P00747); details: 6-AHA, acetate buffer; ref [34]; cited from earlier work
[3] = target: T1, Glu^1-Pg activation by uPA; assay: uPA-catalyzed Pg activation, chromogenic substrate S-2251; assay type: biochemical; details: 1 mM 6-AHA
[4] = target: Wild type (wt) human Glu^1-Pg (plasminogen) (human); assay: SPR
[5] = target: Glu^1-Pg activation by SK (Homo sapiens, UniProt P00747); assay: SK-mediated; assay type: biochemical, human Glu^1-Pg; SK from Streptococcus equisimilis
[6] = Sedimentation equilibrium / self-association; assay type: physicochemical; details: PAM 22 μM, 20 °C, representative scan at 15,000 rpm
Summary of the method: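 Test protein at 22 μM final in 10 mM HEPES/100 mM NaCl, pH 7.4, at 20 °C. Centrifuged at 10,000 and 15,000 rpm. Apparent molecular weight came from a global fit of three scans at both speeds. Radius vs absorbance was simulated for the purely monomeric protein.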

T1 sequence (P00747 20-810 limits assumed): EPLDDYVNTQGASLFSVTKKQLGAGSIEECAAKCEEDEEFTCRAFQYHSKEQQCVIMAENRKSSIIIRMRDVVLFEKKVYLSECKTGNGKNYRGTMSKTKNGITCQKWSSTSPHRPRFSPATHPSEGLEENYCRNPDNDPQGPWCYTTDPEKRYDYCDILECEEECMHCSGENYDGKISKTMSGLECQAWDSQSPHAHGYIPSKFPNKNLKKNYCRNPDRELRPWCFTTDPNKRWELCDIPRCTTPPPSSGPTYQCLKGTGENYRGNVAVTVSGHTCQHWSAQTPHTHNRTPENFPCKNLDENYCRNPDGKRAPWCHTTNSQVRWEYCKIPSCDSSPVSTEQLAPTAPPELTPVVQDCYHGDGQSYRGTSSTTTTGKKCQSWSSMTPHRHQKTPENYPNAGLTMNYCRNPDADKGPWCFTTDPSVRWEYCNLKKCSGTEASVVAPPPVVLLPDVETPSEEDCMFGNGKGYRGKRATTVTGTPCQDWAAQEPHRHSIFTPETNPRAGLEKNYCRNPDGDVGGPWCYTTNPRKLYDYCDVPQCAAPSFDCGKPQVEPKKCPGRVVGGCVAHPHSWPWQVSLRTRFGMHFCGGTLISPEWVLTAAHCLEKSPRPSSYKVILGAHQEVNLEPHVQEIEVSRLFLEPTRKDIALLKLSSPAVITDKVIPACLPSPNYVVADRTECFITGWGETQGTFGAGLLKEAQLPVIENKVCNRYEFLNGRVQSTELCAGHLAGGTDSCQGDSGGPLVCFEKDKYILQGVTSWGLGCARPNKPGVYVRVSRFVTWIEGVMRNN

NCCCCCC(=O)O [6-AHA, 6-aminohexanoic acid]
decrease in sedimentation coefficient (S°20,w) of Pg [1]: approximately 1 unit
increase in Pg conversion by uPA [2]: 1.2 fold
rate enhancement of uPA-catalyzed Pm generation ([3]; Cl^− buffer (data not shown)): 2.2 fold
rate enhancement of uPA-catalyzed Pm generation ([3]; acetate buffer (data not shown)): 1.1 fold

K^98A/K^111A PAM (KK-PAM) (from UniProt P49054 30-384) (natural protein)
Kd [4]: 38 nM and 44 nM
koff [4]: 0.0095 s⁻¹
kon [4]: 250000 M⁻¹ s⁻¹

K^98A/R^101A/H^102A/E^104A/K^111A PAM (KRHEK-PAM) (from UniProt P49054 30-384) (natural protein)
Kd [4]: 50 nM
koff [4]: 0.017 s⁻¹
kon [4]: 340000 M⁻¹ s⁻¹

R^101A/H^102A PAM (RH-PAM) (from UniProt P49054 30-384) (natural protein)
Kd [4]: 424 nM and 731 nM
koff [4]: 0.014 s⁻¹
kon [4]: 33000 M⁻¹ s⁻¹

Wt-PAM (Pg-binding group A streptococcal M-like protein, GAS strain NS13) (from UniProt P49054 30-384) (natural protein)
Kd [4]: 23 nM and 33 nM
koff [4]: 0.0079 s⁻¹
kon [4]: 340000 M⁻¹ s⁻¹

wt-PAM: Pg-binding group A streptococcal M-like protein, GAS strain NS13, full-length wild type (VEKLTADAELQRLKNERHEEAELERLKSEY)
increase in SK-mediated Pg activation rate ([5]; 20 nM PAM, Pg 80 nM, equimolar SK, 10 mM HEPES/100 mM NaCl, pH 7.4): 3.6 fold
enhancement in Pg conversion rate by SK ([5]; 500 nM PAM, Cl^− buffer (data not shown)): 220 fold
apparent molecular weight (Mw,app), self-association [6]: 71600
